Bioassay records from PubChem BioAssay.
V1aR counter – agonists of human V1a receptor, primary screen, counter-screen for OXTR agonist project, fluorescence, CHO-V1R cells; AID 2797, 2010; Fluo-8 calcium fluorescence, agonist mode; 0% DMSO, 100% 3 nM vasopressin; activation, % at 3 µM; actives 0.25% (n = 320,000); Vasopressin V1a receptor (Homo sapiens), P37288;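 active = activation above the mean activation of all tested compounds plus 3 SD, per screening run, cut at about 20% in these data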;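 note: signal is peak over basal fluorescence ratio across a 100 second FLIPR read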
Target sequence (P37288 whole entry, looked up): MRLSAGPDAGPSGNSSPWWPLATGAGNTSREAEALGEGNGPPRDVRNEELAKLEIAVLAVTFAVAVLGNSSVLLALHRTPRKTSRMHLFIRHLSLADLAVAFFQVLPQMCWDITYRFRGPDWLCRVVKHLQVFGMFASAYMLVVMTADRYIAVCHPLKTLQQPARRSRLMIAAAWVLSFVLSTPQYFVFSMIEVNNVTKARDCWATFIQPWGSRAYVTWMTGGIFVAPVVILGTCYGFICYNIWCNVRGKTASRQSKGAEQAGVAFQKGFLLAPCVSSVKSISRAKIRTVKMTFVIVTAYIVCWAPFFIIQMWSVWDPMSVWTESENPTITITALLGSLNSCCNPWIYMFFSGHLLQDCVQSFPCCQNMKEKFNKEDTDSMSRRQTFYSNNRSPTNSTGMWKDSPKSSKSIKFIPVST
TAAR1 ag – human TAAR1 agonists, primary screen, Fluo-8 calcium fluorescence, CHO RD-HGA16 cells | vehicle wells 0%, saturating PEA agonist 100% | Trace amine-associated receptor 1 (Homo sapiens), Q96RJ0 | activation, % at 3 µM | actives 0.99% (n = 360,000);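 active = activation above the mean activation of all test compounds in the run plus 3 SD, cut at about 38% in these data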
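test system = CHO RD-HGA16 cells carrying human TAAR1 plus Gα16 | schedule = 17-24 h seeding, 75 min 37 °C dye, 30 min RT | compound dosing = 3 µM single concentration | control set = DMSO and PEA EC100 | replicates = n 1 | signal = Fluo-8 fluorescence, 5 s baseline then 140 s kinetic read | measure = percent activation vs PEA EC100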
TAAR1 antag – human TAAR1 antagonists, primary screen, Fluo-8 calcium fluorescence, CHO RD-HGA16 cells; Trace amine-associated receptor 1 (Homo sapiens), Q96RJ0; inhibition, % at 3 µM; actives 1.5% (n = 360,000); antagonist;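 active = inhibition above a per-plate cutoff, the mean inhibition of test compounds on that plate plus 3 SD, cut at about 49% in these data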;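 note: 0% = DMSO plus EC80 beta-PEA response and 100% = DMSO alone without agonist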
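Test system: RD-HGA16 CHO cells with stable hTAAR1 and Gα16 / Probe or stimulus: EC80 β-phenethylamine stimulus / Times: seeding 17-24 h prior, 75-min 37 °C, 30-min RT dye loading / Detection: Fluo-8 calcium-sensitive fluorescence / Read-out basis: % inhibition scaled between DMSO and EC80 PEA controls / Repeats: singlicate, one well per test compound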
OXTR potentiate – human OXTR potentiators, primary screen, fluorescence, CHO-OTR cells, Fluo-8 calcium; actives 0.061% (n = 320,000); Oxytocin receptor (Homo sapiens), P30559; activation, % at 3 µM; Fluo-8 calcium fluorescence, potentiator mode; 0% = oxytocin EC15, 100% = EC100;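 active = activation above that plate's cutoff, the mean activation of tested compounds plus 3 SD, cut at about 6.6% in these data, passing the limit was not always enough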;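 note: 100% uses oxytocin at 75 nM as the full agonist control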
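Assay system: CHO cell line stably expressing human OTR | Also added: Oxytocin at about EC15, sub-maximal agonist stimulus | Times: Compound 6 min at room temperature before oxytocin, 100 s read | Measured by: Fluo-8 intracellular calcium fluorescence, ex 470-495, em 515-575 nm | Controls: EC15 oxytocin alone as 0%, 75 nM oxytocin as 100%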
OXTR ag – human OXTR agonists, primary screen, fluorescence, CHO-OTR cells, Fluo-8 calcium. Oxytocin receptor (Homo sapiens), P30559. Fluo-8 calcium fluorescence; normalized: DMSO 0%, oxytocin 100%. activation, % at 3 µM. actives 0.32% (n = 320,000);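 active = activation above the mean of all tested compounds plus 3 SD, cutoff set per screening run, cut at about 20% in these data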;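 note: peak over basal fluorescence ratio from a 100 s FLIPR kinetic read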
TAAR1 ag conf – human TAAR1 agonists, retest of hits, confirmation, Fluo-8 calcium fluorescence, CHO RD-HGA16 cells; actives 82% (n = 2,400); activation, % at 3 µM; shares compounds with TAAR1 ag; scaled: DMSO 0%, maximal phenethylamine 100%;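 active = activation above a cutoff set at the run's mean compound activation plus 3 SD, cut at about 39% in these data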
Ga16 nonsel ag – nonselective calcium mobilization agonists, CHO-Ga16 cells, counter-screen for hTAAR1 agonist project, cell-based, fluorescence, CHO-Ga16 parental line; shares compounds with TAAR1 ag; Fluo-8 calcium fluorescence; normalized to maximal ATP response, DMSO zero; activation, % at 3 µM; actives 50% (n = 2,400); AID 651787, 2012;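 active = activation above the run cutoff, the mean activation over all tested wells plus 3 SD, cut at about 12% in these data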;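 note: 0% = DMSO wells and 100% = maximal ATP response on the peak over basal ratio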
TAAR1 desens – TAAR1 desensitization by agonist hits, confirmation, counter-screen for TAAR1 agonist project, cell-based, fluorescence, tachyphylaxis; shares compounds with TAAR1 ag; CHO RD-HGA16 hTAAR1, Fluo-8 calcium, beta-PEA response inhibition; inhibition, % at 3 µM; actives 46% (n = 2,400); AID 651951, 2012;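 active = inhibition above the run cutoff, the mean inhibition of all test compounds plus 3 SD, cut at about 49% in these data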;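 note: beta-PEA stimulus applied at its EC80; loss of beta-PEA calcium signal after compound pretreatment read as receptor desensitization; 0% = DMSO with beta-PEA at EC80 and 100% = DMSO alone without agonist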
Ga16 antag count – inhibition of ATP-evoked calcium response in CHO-Ga16 cells, counter-screen for TAAR1 agonist project, cell-based, fluorescence; shares compounds with TAAR1 ag; CHO-Ga16 ATP-induced calcium, Fluo-8 fluorescence; inhibition, % at 3 µM; actives 39% (n = 2,400); AID 651952, 2012;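 active = inhibition above the plate's mean compound inhibition plus 3 SD, computed per plate, cut at about 22% in these data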;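 note: 0% = EC80 ATP with DMSO and 100% = DMSO wells without ATP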
Active calls of the source: *; nt = not tested or not shown. A selection: hits, their analogues and other compounds. The true share with any hit is near 2.3%.

SMILES	V1aR counter	TAAR1 ag	TAAR1 antag	OXTR potentiate	OXTR ag	TAAR1 ag conf	Ga16 nonsel ag	TAAR1 desens	Ga16 antag count
CC(C)(C)C(=O)NC(=S)NNC(=O)c1ccc(Cl)cc1Cl	122*	202*	104*	-26	98*	144*	115*	107*	92*
CN(C)C(CNC(=O)CCc1nc2cc(Cl)ccc2n(Cc2ccccc2)c1=O)c1ccccc1 (stereo not given)	-2	1	-3	0	0	nt	nt	nt	nt
CC1CCc2c(sc(NS(=O)(=O)c3ccccc3)c2C(=O)OC(C)C)C1 (stereo not given)	0	43*	17	-7	3	24	19*	26	26*
CC1NC(=O)NC1CCCCCC(=O)NCCc1ccccc1 (stereo not given)	0	48*	40	-5	-1	78*	8	74*	5
Cc1cc(=O)[nH]c(N/N=C/c2c(O)n(-c3ccccc3)c(=O)c3ccccc23)n1	1	2	-2	-5	-2	nt	nt	nt	nt
COc1ccc(C(=O)N2CCOC2CNC(=O)C(=O)NCc2ccc(Cl)cc2)cc1 (stereo not given)	0	1	8	-9	-2	nt	nt	nt	nt
CN(c1ccccc1)c1nc(-n2ccnc2)nc(-n2ccnc2)n1	1	4	6	-11	-2	nt	nt	nt	nt
OCCNc1nc(Nc2ccccc2)nc2ccccc12	0	97*	92*	-6	9	89*	2	98*	11
CC1(c2ccc(OC(F)F)cc2)NC(=O)N(CC(=O)NC2CCCCC2)C1=O (stereo not given)	6	20	9	-6	5	nt	nt	nt	nt
COc1ccc(CCn2c(-c3ccccc3)nc3c(c(=O)c4ccccc4n3C)c2=O)cc1	0	-1	-20	2	0	nt	nt	nt	nt
COc1ccc(NC(=O)c2cc(-c3ccco3)nc3ccccc23)cc1	0	6	16	-10	1	nt	nt	nt	nt
COc1ccccc1NC(=O)C(=O)NCC(c1ccco1)N1CCc2ccccc2C1 (stereo not given)	0	83*	25	-8	0	64*	1	8	4
O=C(Nc1c(-c2ccc(Cl)cc2)[nH][nH]c1=O)c1ccc(Br)cc1	nt	3	15	nt	nt	nt	nt	nt	nt
CC(=O)Nc1ccc(S(=O)(=O)N2CCN(CC(O)COc3ccc4ccccc4c3)CC2)cc1 (stereo not given)	11	30	39	-12	19	nt	nt	nt	nt
CC1=C(C)N(C)[C@H](c2ccccc2Br)[C@H](O)C1=O	nt	0	8	nt	nt	nt	nt	nt	nt
COc1ccc2oc(C(=O)NCCc3ccccc3)c(C)c2c1	-1	3	-4	4	-2	nt	nt	nt	nt
CCOC(=O)c1ccc(NS(=O)(=O)c2ccc(SC)cc2)cc1	8	46*	14	-10	11	40*	19*	36	26*
